Experimental data reported in ChEMBL document CHEMBL1134313, “Synthesis and biological evaluation of myoseverin derivatives: microtubule assembly inhibitors” (J Med Chem, 2001).

Tests used:
U-937 [1] = test: Growth inhibition of human U937 cells; type: functional
Outline: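 Proliferating U937 human leukemic cells were exposed to the compounds. Potency is reported as GI50, the concentration giving 50% growth inhibition. Toxicity was checked separately at up to 100 µM, as LC50.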

Tubulin = Tubulin (Bos taurus, UniProt Q6B856+Q862L2+Q862F3); test: Inhibition of tubulin polymerization using bovine brain tubulin; type: functional
U-937 [2] = test: Toxicity towards human U937 cells.; type: cell-based

| Structure (SMILES) | GI50 (U-937 [1]) | IC50 (Tubulin) | LC50 (U-937 [2]) |
| --- | --- | --- | --- |
| COc1ccc(CNc2nc(NCc3ccc(OC)cc3)c3ncn(C4CCNCC4)c3n2)cc1 | 6 µM | 5 µM | 40 µM |
| COc1ccc(CNc2nc(NCc3ccc(OC)cc3)c3ncn(C)c3n2)cc1 | 12 µM | 25 µM | – |
| CCn1cnc2c(NCc3ccc(OC)cc3)nc(NCc3ccc(OC)cc3)nc21 | 6 µM | 25 µM | – |
| COc1ccc(CNc2nc(NCc3ccc(OC)cc3)c3ncn(C4CCC(O)CC4)c3n2)cc1 (stereo unspecified) | 2 µM | 3 µM | – |
| COc1ccc(CNc2nc(NCc3ccc(OC)cc3)c3[nH]cnc3n2)cc1 | 18 µM | 50 µM | – |
| COc1ccc(CNc2nc(NCc3ccc(OC)cc3)c3ncn(C(C)C)c3n2)cc1 [MYOSEVERIN] | 4 µM | 8 µM | – |

Second part, led by results:

| GI50 (U-937 [1]) | IC50 (Tubulin) | Structure (SMILES) | LC50 (U-937 [2]) |
| --- | --- | --- | --- |
| 2 µM | 3 µM | COc1ccc(CNc2nc(NCc3ccc(OC)cc3)c3ncn(C4CCCC4)c3n2)cc1 | – |
| 4 µM | 5 µM | COc1ccc(CNc2nc(NCc3ccc(OC)cc3)c3ncn(C4CCOC4)c3n2)cc1 (stereo unspecified) | – |
| 5 µM | 5 µM | COc1ccc(CNc2nc(NCc3ccc(OC)cc3)c3ncn(C4CCC4)c3n2)cc1 | – |
| 0.2 µM | 2 µM | COc1ccc(CNc2nc(NCc3ccc(OC)cc3)c3ncn(C4CCCCC4)c3n2)cc1 | – |
